Measurements reported in paper PMC6209313 (Molecular Pharmaceutics, 2018).
Values after ≈ are worked out from the molar mass of the structure shown. Read-outs that look alike come from different tables or passages of the source.

What was measured:
[1] = Maximum drug loading capacity; assay type: physicochemical; settings: 37 °C, mean (sd)
[2] = Solid state characterization of drug precipitate; assay type: physicochemical; settings: IIIB-MC, 60 min of digestion, PLM and Raman
In short: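 Drug-loaded IIIB-MC (1.25 g in 45 mL medium, pH-stat 6.5, 37 °C) digested with pancreatin. The pellet at 60 min was imaged immediately by crossed-polarizer light microscopy. Raman used 785 nm at 400 mW over 100–1890 cm–1, with SNV baseline correction and blank-pellet background correction. References were crystalline drug, blank and drug-spiked blank pellets, and melt-quenched amorphous drug.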

[3] = Drug solubility in lipolysis medium; assay type: physicochemical; settings: for solubility at 24 h: dispersion medium of blank (placebo) LBF lipolysis, all LBFs, pH 6.5; for solubility fold-increase between dispersion and digestion media: IIIA-LC
In short: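 Placebo LBF digested in pH 6.5 buffer (2 mM Tris-maleate, 1.4 mM CaCl2·2H2O, 150 mM NaCl, FaSSIF 3.0 mM taurocholate/0.75 mM lecithin), 37 °C, porcine pancreatin. Media sampled at 10 min dispersion and 60 min digestion, lipase inhibited with 4-bromophenyl boronic acid, centrifuged. Supernatant shaken with excess crystalline drug at 37 °C, pH readjusted to 6.5. HPLC at 5 h and 24 h; value is mean of 24 h triplicates.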

Dose number = assay type: physicochemical; settings: for Do 80%: 80% of maximum drug load, 45 mL digestion medium; for lipolysis Do: applied drug load during in vitro lipolysis; for Do value: 80% loading, lipid-rich LBFs after digestion, maximum-value of 0.5 observed
[4] = cited from earlier work; for solid form of precipitate during dispersion: dispersion (dilution in bile) ref 13; for solid form of precipitate during digestion: in vitro digestion of LBFs ref 11-17; for solid form of precipitate in vitro and in vivo: drug loaded into LBFs ref 41
[5] = In vitro lipolysis of drug-loaded IIIB-MC, quantification of precipitated drug; assay type: physicochemical; settings: for degree of precipitated drug: 60 min of digestion; for precipitation during lipolysis at 80% loading: data not shown
[6] = Acid/base/neutral class and ionization at the pH of lipolysis; assay type: physicochemical; settings: pH 6.5

Row | Structure (SMILES) | maximum drug loading capacity (loading) ([1]; IIIA-LC) | maximum drug loading capacity (loading) ([1]; IIIB-MC) | maximum drug loading capacity (loading) ([1]; IV) | solid form of precipitated drug in the pellet [2] | Do 80% (Dose number; IIIA-LC) | Do 80% (Dose number; IIIB-MC) | Do 80% (Dose number; IV) | solid form of precipitate during digestion [4] | also measured
1 | O=C(Nc1ccc([N+](=O)[O-])cc1Cl)c1cc(Cl)ccc1O [Niclosamide] | 13.6 (0.4) mg/g | 50.9 (1.6) mg/g | 80.7 (4.5) mg/g | hydrate form | 14.5 | 54.6 | 55.8 | – | solubility at 24 h [3]: < 80 µg/mL; lipolysis Do (Dose number; IIIB-MC): 11.1
2 | COc1ccccc1OCCNCC(O)COc1cccc2[nH]c3ccccc3c12 (stereo not shown) [Carvedilol] | – | – | – | – | – | – | – | amorphous form | solid form of precipitate during dispersion [4]: crystalline form
3 | C#C[C@]1(O)CC[C@H]2[C@@H]3CCC4=Cc5oncc5C[C@]4(C)[C@H]3CC[C@@]21C [Danazol] | 16.4 (0.7) mg/g | 38.8 (1.4) mg/g | 50.1 (1.2) mg/g | crystalline form | 4.9 | 9.5 | 13.5 | crystalline form | solid form of precipitate in previous in vitro lipolysis studies [4]: crystalline form; solid form of precipitate in vitro and in vivo [4]: crystalline form; lipolysis Do (Dose number; IIIB-MC): 4.8
4 | COC1=CC(=O)C[C@@H](C)[C@]12Oc1c(Cl)c(OC)cc(OC)c1C2=O [Griseofulvin] | – | – | – | crystalline form | 1.4 | 2.9 | 4.6 | – | degree of precipitated drug [5]: 11%; precipitation during lipolysis at 80% loading [5]: did not precipitate
5 | CC(=O)N1CCN(c2ccc(OCC3COC(Cn4ccnc4)(c4ccc(Cl)cc4Cl)O3)cc2)CC1 (stereo not shown) [Ketoconazole] | 9.7 (1.2) mg/g | 23.0 (1.0) mg/g | 29.9 (1.5) mg/g | – | 0.2 | 0.5 | 1.4 | – | extent of ionization [6]: 42%; solubility fold-increase between dispersion and digestion media [3]: 2 fold; Do value (Dose number): ≤ 1
6 | C(=C\c1ccccc1)/CN1CCN(C(c2ccccc2)c2ccccc2)CC1 [Cinnarizine] | 34.5 (3.2) mg/g | 41.8 (0.7) mg/g | 43.2 (1.7) mg/g | – | 0.2 | 0.5 | 2.1 | amorphous character or in a molecular dispersion with digestion components | extent of ionization [6]: 90%; solubility fold-increase between dispersion and digestion media [3]: 6 fold; solid form of precipitated material ([4]; pH 4.0, 5.5, and 6.5 (ionized) ref 12): noncrystalline; solid form of precipitated material ([4]; pH 8.0 (unionized) ref 12): crystalline; Do value (Dose number): ≤ 1
7 | CCOC(=O)N1CCC(=C2c3ccc(Cl)cc3CCc3cccnc32)CC1 [Loratidine] | – | – | – | – | – | – | – | crystalline form | solid form of precipitate during dispersion [4]: crystalline form
8 | Cc1c(Cl)cccc1Nc1ccccc1C(=O)O [Tolfenamic acid] | – | – | – | – | – | – | – | crystalline form | –
9 | COc1ccc2c(c1)c(CC(=O)O)c(C)n2C(=O)c1ccc(Cl)cc1 [Indomethacin] | 31.9 (1.1) mg/g | 84.7 (3.5) mg/g | 121.3 (4.2) mg/g | crystalline and amorphous mixture | 0.7 | 1.6 | 2.4 | – | degree of precipitated drug [5]: 2%; precipitation during lipolysis at 80% loading [5]: did not precipitate; solubility at 24 h [3]: 1500 to 1700 µg/mL (≈ 4.19 to 4.75 mM)
10 | CC(C)OC(=O)C(C)(C)Oc1ccc(C(=O)c2ccc(Cl)cc2)cc1 [Fenofibrate] | – | – | – | – | – | – | – | crystalline form | solid form of precipitate in vitro and in vivo [4]: crystalline form
11 | O=C(CCCN1CCC(O)(c2ccc(Cl)cc2)CC1)c1ccc(F)cc1 [Haloperidol] | 3.9 (1.2) mg/g | 17.7 (1.2) mg/g | 21.5 (2.1) mg/g | – | 0.0 | 0.1 | 0.4 | – | extent of ionization [6]: 99%; solubility fold-increase between dispersion and digestion media [3]: 11 fold; Do value (Dose number): ≤ 1
12 | CCC(C)(C)C(=O)O[C@H]1C[C@@H](C)C=C2C=C[C@H](C)[C@H](CC[C@@H]3C[C@@H](O)CC(=O)O3)[C@H]21 [Simvastatin] | – | – | – | – | – | – | – | amorphous form | –
13 | CCOC(=O)C1=C(C)NC(C)=C(C(=O)OC)C1c1cccc(Cl)c1Cl (stereo not shown) [Felodipine] | 75.4 (4.7) mg/g | 176.2 (2.1) mg/g | 218.0 (9.3) mg/g | crystalline and amorphous mixture | 6.8 | 9.1 | 11.1 | – | lipolysis Do (Dose number; IIIB-MC): 9.1
